For one data set, the system named is DU-145. Kind of data set: Cytotoxicity against human DU145 cells by SRB method. Type of data set: functional. A digest of the protocol:
(§1)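 NCI-60 in vitro drug screening panel. Values are the molar concentrations giving 50% growth inhibition (GI50) and total growth inhibition (TGI).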
On the technique in general: In SRB staining, fixed cells bind dye roughly in proportion to their protein.

Data set [1] in a line: Toxicity in ip dosed athymic nude mouse xenografted with human UACC62 cells administered every 4 days. The settings on record: in vivo. Type of data set: organism-based, UACC-62. The essentials: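 Female athymic nude mice received 2 × 10^6 UACC-62 cells sc into each flank and were randomized at a median tumor volume of 150 mm3 (n = 5/group). Compound was given ip in DMSO–Cremophor (1:1) diluted in 200 μL DPBS (final ≤2.5%). Dose-tolerance testing used 10, 2 and 1.5 mg/kg (every 4 days). Mice were weighed daily for weight loss.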
Background: In xenograft studies the graft and the host belong to different species.

For the next data set, the system named is BT-549. Kind of data set: Cytotoxicity against human BT549 cells by SRB method. Type of data set: functional. The essentials: as §1
Another data set deals with NCI-H460. Kind of data set: Cytotoxicity against human NCI-H460 cells by SRB method. Type of data set: functional. The essentials:
as §1

The subject of a further data set is HOP-92. Kind of data set: Cytotoxicity against human HOP92 cells by SRB method. Type of data set: functional. A digest of the protocol: as §1
In another data set the target is mTORC1 (Homo sapiens) (UniProt P42345+Q8N122+Q9BVC4). Briefly: Inhibition of mTORC1 in human HeLa cells assessed as inhibition of S6 kinase phosphorylation at T389 up to 100 nM after 30 mins by Western blotting analysis. It counts as cell-based. A digest of the protocol: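 HeLa whole-cell lysates after vehicle or compound treatment; equal protein on SDS-PAGE, PVDF blot probed for S6 kinase, P-T389-S6 kinase and actin, ECL detection.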
On the technique in general: In western blotting, separated proteins are transferred to a membrane and probed.

Data set [2] in a line: Antitumor activity against human UACC62 cells xenografted in athymic nude mouse at 1.5 mg/kg, ip administered every 4 days relative to untreated control. It counts as functional, UACC-62. Conditions: route intraperitoneal. A digest of the protocol:
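Female athymic nude mice received 2 × 10^6 UACC-62 cells sc into each flank, bilaterally. They were randomized at median tumor volume 150 mm3, n = 5 mice/group. Dosing was ip at 1.5 mg/kg every 4 days, in DMSO–Cremophor (1:1) diluted in 200 μL DPBS (DMSO and Cremophor ≤2.5% final). Tumors were measured twice weekly by caliper. T/C% = (treated final − initial mean volume) ÷ (untreated final − initial) × 100.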

Setting [3] is: read-out: LC50 (the source's name).

Calls of active or inactive are those of the source. The rule behind the calls is not given here.

Here are results for 1 compound from ChEMBL document CHEMBL3351594, “Cytotoxic dimeric epipolythiodiketopiperazines from the ascomycetous fungus Preussia typharum” (J Nat Prod, 2014).

The term GI50 denotes the concentration at which growth is held to half of that of the control. Read a low GI50 as more potent growth inhibition. The term TGI denotes the concentration giving total growth inhibition. The low end stands for greater sensitivity of the cells, the high end for lower sensitivity of the cells. As usually defined, the T/C is the result in the treated group divided by that in the control group, in per cent.

Sequence of mTORC1 (Homo sapiens) (Q8N122 whole entry, looked up, other chains not shown): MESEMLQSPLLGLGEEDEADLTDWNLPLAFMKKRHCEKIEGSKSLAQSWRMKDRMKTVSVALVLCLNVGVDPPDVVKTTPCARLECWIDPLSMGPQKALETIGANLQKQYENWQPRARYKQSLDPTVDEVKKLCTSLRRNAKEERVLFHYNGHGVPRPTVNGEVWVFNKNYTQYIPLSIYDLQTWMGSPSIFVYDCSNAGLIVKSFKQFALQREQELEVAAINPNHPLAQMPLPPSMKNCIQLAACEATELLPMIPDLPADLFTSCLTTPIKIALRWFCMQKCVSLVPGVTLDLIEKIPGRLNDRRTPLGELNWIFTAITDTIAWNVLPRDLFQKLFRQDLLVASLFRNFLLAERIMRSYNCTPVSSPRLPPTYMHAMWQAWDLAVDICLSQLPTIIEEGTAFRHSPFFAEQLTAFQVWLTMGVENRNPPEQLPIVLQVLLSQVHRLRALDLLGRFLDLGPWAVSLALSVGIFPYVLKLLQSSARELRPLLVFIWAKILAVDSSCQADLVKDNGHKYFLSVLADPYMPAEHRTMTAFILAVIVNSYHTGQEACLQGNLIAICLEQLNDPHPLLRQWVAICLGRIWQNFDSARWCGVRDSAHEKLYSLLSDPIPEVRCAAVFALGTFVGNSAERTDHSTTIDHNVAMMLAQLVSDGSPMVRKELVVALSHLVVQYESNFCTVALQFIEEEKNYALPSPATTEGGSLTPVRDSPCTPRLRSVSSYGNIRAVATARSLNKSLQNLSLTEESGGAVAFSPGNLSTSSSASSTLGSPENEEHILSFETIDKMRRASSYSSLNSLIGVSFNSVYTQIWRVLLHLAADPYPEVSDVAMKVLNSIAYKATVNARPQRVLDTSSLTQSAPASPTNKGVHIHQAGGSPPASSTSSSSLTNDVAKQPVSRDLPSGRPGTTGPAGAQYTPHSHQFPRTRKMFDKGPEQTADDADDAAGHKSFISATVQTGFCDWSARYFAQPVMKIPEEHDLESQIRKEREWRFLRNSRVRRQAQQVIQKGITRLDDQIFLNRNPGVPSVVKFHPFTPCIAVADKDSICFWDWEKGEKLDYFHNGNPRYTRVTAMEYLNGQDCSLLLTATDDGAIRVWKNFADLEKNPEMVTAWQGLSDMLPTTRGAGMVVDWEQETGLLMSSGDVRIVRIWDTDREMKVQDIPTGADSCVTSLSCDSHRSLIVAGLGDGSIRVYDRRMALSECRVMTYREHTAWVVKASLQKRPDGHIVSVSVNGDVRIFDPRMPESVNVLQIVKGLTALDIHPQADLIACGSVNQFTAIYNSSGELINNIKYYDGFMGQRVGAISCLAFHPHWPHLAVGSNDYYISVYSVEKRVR
Sequence of mTORC1 (Homo sapiens) (Q9BVC4 whole entry, looked up, other chains not shown): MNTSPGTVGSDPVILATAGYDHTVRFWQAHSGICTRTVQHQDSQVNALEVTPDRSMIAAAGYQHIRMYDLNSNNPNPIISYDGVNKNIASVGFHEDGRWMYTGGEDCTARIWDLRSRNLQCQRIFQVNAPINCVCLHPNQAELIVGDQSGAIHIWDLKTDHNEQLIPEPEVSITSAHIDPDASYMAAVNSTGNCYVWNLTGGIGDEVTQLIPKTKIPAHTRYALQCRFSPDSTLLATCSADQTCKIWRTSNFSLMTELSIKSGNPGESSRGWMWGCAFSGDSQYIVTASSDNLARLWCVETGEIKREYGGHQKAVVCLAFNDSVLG

For `CC(C)[C@@]12SS[C@]3(C(=O)N1C)[C@@H](O)[C@]1(C45c6ccccc6N[C@H]4N4C(=O)[C@@]6(CO)SS[C@@]4(C(=O)N6C)[C@H]5O)c4ccccc4N[C@@H]1N3C2=O` (stereo not given in full), the GI50 in the data set on DU-145 turned out to be 14.8 nM; in the data set with BT-549, 14.8 nM; with NCI-H460 it was 20.9 nM; with HOP-92, 11 nM. Moreover, the TGI in the data set with DU-145 was found to be 53.7 nM; with BT-549 it was 66.1 nM; in the data set with NCI-H460, 75.9 nM; with HOP-92, 28.8 nM. In addition, the CC50 in the data set on DU-145 (setting [3]) was 200 nM; in the data set with BT-549 (setting [3]), 209 nM; in the data set on NCI-H460 (setting [3]), 246 nM; in the data set with HOP-92 (setting [3]), 112 nM. Moreover, in data set [1], the MTD at 96 h worked out at 1.5 mg/kg. For the same compound, the inhibition result at mTORC1 (Homo sapiens) is “inactive”. The T/C in data set [2] is given as 67%.
